# Published values gathered from unrelated publications.
# Protocols differ between the studies behind these lines.
# Target: Homeodomain-interacting protein kinase 1 (HIPK1, Homo sapiens, UniProt Q86Z02)
Structure (SMILES),assay,conditions,endpoint,result
CNC(=O)c1cc(Oc2ccc(NC(=O)Nc3ccc(Cl)c(C(F)(F)F)c3)cc2)ccn1,"enzyme activity, inhibitor",10 µM,inhibition,61%
COc1cccc(Nc2nc3cc(C(=O)O)ccc3c3cnccc23)c1,"enzyme activity, inhibitor, radiometric",1 µM,remaining activity,11%
Cc1ccc(Nc2nccc(N(C)c3ccc4c(C)n(C)nc4c3)n2)cc1S(N)(=O)=O,"enzyme activity, inhibitor",0.3 µM,inhibition,11%
O=C1Nc2ccc(Cl)cc2C1=Cc1cc(Cl)c(O)c(Cl)c1,cell-free assay,0.5 µM,remaining signal,102%
Nc1ncnc2occ(-c3ccc(NC(=O)Nc4cc(C(F)(F)F)ccc4F)cc3)c12,"cell-free assay, inhibitor",20 µM,remaining signal,0.1%
CO[C@@H](C)c1c(Nc2ccc([C@@H](N(C)C(=O)C3CCS(=O)(=O)CC3)C(F)(F)F)cc2)cnc2cc(Cl)nn12,"cell-free assay, competition with immobilised ligand",1 µM,remaining binding,56%
CCN(CC)CCNC(=O)c1c(C)[nH]c(/C=C2\C(=O)Nc3ccc(F)cc32)c1C,"enzyme activity, inhibitor",10 µM,inhibition,59%
CC(=O)c1c(NS(C)(=O)=O)c2cc(-c3ccc(Cl)cc3)c(-c3ccc(Cl)cc3Cl)nc2n(C)c1=O,"cell-free assay, competition with immobilised ligand",1 µM,remaining binding,96%
O=C(O)c1ccc2c(c1)nc(NCCc1cccc(F)c1)c1ccncc12,"enzyme activity, inhibitor, radiometric",1 µM,remaining activity,13%
COc1cc2c(N3CCN(C(=O)Nc4ccc(OC(C)C)cc4)CC3)ncnc2cc1OCCCN1CCCCC1,cell-free assay,0.5 µM,remaining signal,98.9%
COc1cc2ncnc(Nc3ccc(Oc4ccccc4)c(C)c3C)c2cc1OC,"enzyme activity, inhibitor",1 µM,inhibition,3%
N#Cc1cccc(Nc2nc3cc(C(=O)O)ccc3c3cncnc23)c1,"enzyme activity, inhibitor, radiometric",1 µM,remaining activity,17%
Cc1nccc(COC(=O)N2C[C@@H]3[C@@H](CNC(=O)c4ccc5[nH]nnc5c4)[C@@H]3C2)n1,"cell-free assay, competition with immobilised ligand",1 µM,remaining binding,82%
O=C(O)c1ccc2c(c1)nc(NCCc1ccccc1)c1ccncc12,"enzyme activity, inhibitor, radiometric",1 µM,remaining activity,12%
COc1cc(/C=C/C(=O)CC(=O)/C=C/c2ccc(O)c(OC)c2)ccc1O,"enzyme activity, inhibitor",1 µM,activity vs control,44%
CCC(=O)N[C@H]1CC[C@@H](C(=O)N(C)c2ccc(-c3nc4ccccc4o3)cc2)C1,"cell-free assay, competition with immobilised ligand",1 µM,remaining binding,80%
Cc1ccc(NC(=O)c2ccc(C)c(C(F)(F)F)c2)cc1C#Cc1nn(C2CCC(O)CC2)c2ncnc(N)c12 (stereo not drawn),cell-free assay,10 µM,remaining signal,107%
COc1cc(Nc2cnc(C#N)c(O[C@H](C)CN(C)C)n2)ncc1-c1cnn(C)c1,"enzyme activity, inhibitor, radiometric",1 µM,remaining activity,95%
Cn1nc(C(F)(F)F)cc1-c1cnc(N2CCc3cc(S(=O)(=O)Nc4c(F)cc(Cl)cc4F)cc(N4CCCC4=O)c32)nc1,"cell-free assay, competition with immobilised ligand",1 µM,remaining binding,87%
Cc1ccc(C(=O)NCc2ccsc2)cc1C#Cc1cn(C(C)C)c2ncnc(N)c12,"enzyme activity, inhibitor",1 µM,activity vs control,106%
COCCOc1nc(-c2ccc(Cl)nc2)nc2c1CN(C(=O)c1ncn3ccccc13)CC2,"cell-free assay, competition with immobilised ligand",0.1 µM,remaining binding,90%
COc1cccc(CCNc2nc3cc(C(=O)O)ccc3c3cncnc23)c1,"enzyme activity, inhibitor, radiometric",1 µM,remaining activity,36%
FC(F)(F)Oc1cccc(-c2cnc3ccc(-c4ccncc4)nn23)c1,"enzyme activity, inhibitor, radiometric",5 µM,activity vs control,29%
CNC(=O)c1ccc(Nc2ncc(C(F)(F)F)c(NCc3nccnc3N(C)S(C)(=O)=O)n2)cc1,"cell-free assay, competition with immobilised ligand",0.1 µM,remaining binding,27%
O=C(O)c1ccc2c(c1)nc(Nc1ccc(F)c(Cl)c1)c1ccncc12,"enzyme activity, inhibitor, radiometric",1 µM,remaining activity,8%
CNC(=O)Nc1ccc2c(c1)CC[C@@]21OC(=O)N(CC(=O)N(Cc2ccc(F)cc2)[C@@H](C)C(F)(F)F)C1=O,"cell-free assay, competition with immobilised ligand",1 µM,remaining binding,85%
O=C(O)c1ccc2c(c1)nc(Nc1cccc(F)c1)c1ncncc12,"enzyme activity, inhibitor, radiometric",1 µM,remaining activity,3%
CCCS(=O)(=O)Nc1ccc(F)c(C(=O)c2c[nH]c3ncc(-c4ccc(Cl)cc4)cc23)c1F,"enzyme activity, inhibitor",1 µM,inhibition,< 10%
O=C(O)c1ccc2c(c1)nc(Nc1ccccc1)c1ccncc12,"enzyme activity, inhibitor, radiometric",1 µM,remaining activity,30%
N#CCCc1ccc2c(c1)-c1[nH]c3ccc([N+](=O)[O-])cc3c1CC(=O)N2,cell-free assay,0.5 µM,remaining signal,97.9%
